Publication PMC4872389 (The American journal of Chinese medicine, 2016)

Legend:
[1] = tested on: cytochrome p450 (Cyp); conditions: orally administered general Cyp inhibitor; ref Zhang et al., 2015b; cited from earlier work
[2] = Plasma and tissue D, DA, DOH after sub-chronic dietary AGN exposure; assay type: in vivo, male C57BL/6J mice; conditions: for Terminal-bleed plasma level by HPLC-UV: 0.5% and 1% AGN diet, 6 weeks, all but one mouse; for concentration at 6 weeks: male, C57BL/6J, mouse, oral
How it was run: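 Male C57BL/6J mice, 6 weeks old, 10 per group, were fed AIN-93M diet containing 0.5% or 1% (w/w) AGN extract ad libitum for 6 weeks. Terminal plasma was taken by cardiac puncture (heparin) under anesthesia, 1–4 pm. Tissues were homogenized in 4 volumes of water. Samples were extracted with ethyl acetate and analyzed by HPLC-UV, with D and DA quantitated together. Values are mean ± SE, n=5.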

[3] = rat, in vivo; cited from earlier work
[4] = Plasma and tissue D, DA, DOH after a single gavage dose of D/DA; assay type: in vivo, male C57BL/6 mice
How it was run: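 Male C57BL/6 mice, 6–7 weeks old, 5 per group, got one gastric gavage of 3 mg D/DA (1.8 mg D + 1.2 mg DA) in 0.3 mL of 10% ethanol/20% PEG400/3.3% Tween80/66.7% USP 5% dextrose. Plasma (cardiac puncture, heparin) and tissues were collected at time points over 24 h. Water homogenates (ice bath) were extracted with ethyl acetate. Analysis was HPLC-UV, except prostate by UHPLC-MS/MS.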

[5] = Plasma, tissue and urine pyranocoumarins after repeated i.p. AGN; assay type: in vivo, CD-1 mice; conditions: 3 h after last i.p. injection of AGN
How it was run: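 CD-1 mice, 8–10 weeks old, 6 per sex per group, were kept on AIN-93M diet. They received i.p. vehicle or AGN extract at 100, 200 or 300 mg/kg in 0.3 mL, six days/week for 4 weeks, with dose adjusted weekly to body weight. Blood and organs were taken 3 h after the last injection. Extracts were made with ethyl acetate and analyzed by HPLC-UV; n=4~6 per dose group.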

[6] = adipose, single gavage 3 mg D/DA
[7] = kidney, single gavage 3 mg D/DA
[8] = male, C57BL/6, mouse, plasma, po, 3 mg
[9] = prostate, single gavage 3 mg D/DA

Cmax [4, 6] | Cmax ([4]; brain, single gavage 3 mg D/DA) | Cmax [4, 7] | Cmax ([4]; liver, single gavage 3 mg D/DA) | Cmax ([4]; lung, single gavage 3 mg D/DA) | Cmax [4, 8] | Tmax ([4]; male, C57BL/6, mouse, po, 3 mg) | Cmax [4, 9] | concentration at 6 weeks ([2]; brain) | concentration at 6 weeks ([2]; kidney) | concentration at 6 weeks ([2]; liver) | concentration at 6 weeks ([2]; lung) | concentration at 6 weeks ([2]; plasma, 0.5 % AGN in diet) | concentration at 6 weeks ([2]; plasma, 1 % AGN in diet) | concentration at 6 weeks ([2]; prostate) | Content in liver, lung, kidney and brain relative to plasma [5] | Compound | Increase of prostate retention on blocking Cyp activities [1] | Terminal-bleed plasma level by HPLC-UV [2] | Reported safe dose [3]
7.26 µmol/kg | 1.78 µmol/kg | 5.51 µmol/kg | 2.95 µmol/kg | 3.13 µmol/kg | 0.76 µM | 1 h | 14.80 µmol/kg | – | – | – | – | – | – | – | – | C/C=C(/C)C(=O)O[C@H]1Cc2cc3ccc(=O)oc3cc2OC1(C)C [DA, decursinol angelate] | 2 orders of magnitude | below limit of detection | –
28.5 µmol/kg | 23.3 µmol/kg | 50.4 µmol/kg | 47.8 µmol/kg | 31.6 µmol/kg | 39.8 µM | 1 h | 46.4 µmol/kg | 2.97 µM | 14.4 µM | 41.1 µM | 3.33 µM | 0.99 ± 0.11 µM | 2.44 ± 0.52 µM | 12.8 µM | lower than its plasma level | CC1(C)Oc2cc3oc(=O)ccc3cc2C[C@@H]1O [DOH, decursinol] | – | – | –

Compound | Cmax [4, 6] | Cmax ([4]; brain, single gavage 3 mg D/DA) | Cmax [4, 7] | Cmax ([4]; liver, single gavage 3 mg D/DA) | Cmax ([4]; lung, single gavage 3 mg D/DA) | Cmax [4, 8] | Tmax ([4]; male, C57BL/6, mouse, po, 3 mg) | Cmax [4, 9] | concentration at 6 weeks ([2]; brain) | concentration at 6 weeks ([2]; kidney) | concentration at 6 weeks ([2]; liver) | concentration at 6 weeks ([2]; lung) | concentration at 6 weeks ([2]; plasma, 0.5 % AGN in diet) | concentration at 6 weeks ([2]; plasma, 1 % AGN in diet) | concentration at 6 weeks ([2]; prostate) | Content in liver, lung, kidney and brain relative to plasma [5] | Increase of prostate retention on blocking Cyp activities [1] | Terminal-bleed plasma level by HPLC-UV [2] | Reported safe dose [3]
CC(C)=CC(=O)O[C@H]1Cc2cc3ccc(=O)oc3cc2OC1(C)C [D, decursin] | 1.75 µmol/kg | 1.00 µmol/kg | 0.42 µmol/kg | 0.38 µmol/kg | 0 µmol/kg | 0.38 µM | 1 h | 4.90 µmol/kg | – | – | – | – | – | – | – | – | 2 orders of magnitude | below limit of detection | 250 mg D/kg
